This note sets out measurements from ChEMBL document CHEMBL1777700, “Inhibition of multi-drug resistant HIV-1 reverse transcriptase by nucleoside β-triphosphates” (Bioorg Med Chem Lett, 2011).

Assay [1] deals with Human immunodeficiency virus type 1 reverse transcriptase (Human immunodeficiency virus 1) (UniProt Q72547). Description: Inhibition of wild type HIV1 recombinant reverse transcriptase p66/p51 heterodimer at 10 nM after 10 mins by gel-based radiolabeled primer extension assay. Summed up: (§1)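 Purified p66/p51 HIV-1 RT (10 nM) was added to start reactions containing 50 nM of a 40 nt DNA template annealed to a 5′ end-labeled 22 nt DNA primer. The mix held 200 μM dNTPs, 10 mM Tris-HCl pH 8.0, 80 mM NaCl and 6 mM MgCl2. Reactions ran 10 min at 37 °C and were stopped with formamide gel-loading buffer. Inhibitor was tested at 10 nM–1 mM in tenfold steps, with a no-inhibitor lane.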

Assay [2] deals with Human immunodeficiency virus type 1 reverse transcriptase (Human immunodeficiency virus 1), Q72547 [M184V,K65R,Y115F]. As to the kind of experiment: Inhibition of NRTI-resistant HIV1 recombinant reverse transcriptase p66/p51 M184V/K65R/Y115F mutant at 10 uM after 10 mins by gel-based radiolabeled primer extension assay. Summed up: as §1
Assay [3] has as its target Human immunodeficiency virus type 1 reverse transcriptase (Human immunodeficiency virus 1) (UniProt Q72547). As to the kind of experiment: Inhibition of NNRTI-resistant HIV1 recombinant reverse transcriptase p66/p51 heterodimer at 10 nM to 10 uM after 10 mins by gel-based radiolabeled primer extension assay.
For assay [4] the target is unchanged. As to the kind of experiment: Inhibition of NNRTI-resistant HIV1 recombinant reverse transcriptase p66/p51 heterodimer at 100 uM after 10 mins by gel-based radiolabeled primer extension assay. Summed up:
as §1

The subject of assay [5] is Human immunodeficiency virus type 1 reverse transcriptase (Human immunodeficiency virus 1), Q72547 [M184V,K65R,Y115F]. Description: Inhibition of NRTI-resistant HIV1 recombinant reverse transcriptase p66/p51 M184V/K65R/Y115F mutant at 10 nM after 10 mins by gel-based radiolabeled primer extension assay. The gist of the method:
as §1

The target of assay [6] is Human immunodeficiency virus type 1 reverse transcriptase (Human immunodeficiency virus 1) (UniProt Q72547). Description: Inhibition of wild type HIV1 recombinant reverse transcriptase p66/p51 heterodimer at 10 to 100 uM after 10 mins by gel-based radiolabeled primer extension assay. Summed up: as §1
For assay [7] the target is unchanged. As to the kind of experiment: Inhibition of NNRTI-resistant HIV1 recombinant reverse transcriptase p66/p51 heterodimer up to 1 mM after 10 mins by gel-based radiolabeled primer extension assay. The gist of the method: as §1
The target is the same in assay [8]. As to the kind of experiment: Inhibition of wild type HIV1 recombinant reverse transcriptase p66/p51 heterodimer […] after 10 mins by gel-based radiolabeled primer extension assay.
Assay [9] deals with Human immunodeficiency virus type 1 reverse transcriptase (Human immunodeficiency virus 1), Q72547 [M184V,K65R,Y115F]. Description: Inhibition of NRTI-resistant HIV1 recombinant reverse transcriptase p66/p51 M184V/K65R/Y115F mutant at 100 uM after 10 mins by gel-based radiolabeled primer extension assay. Summed up: as §1

SMILES strings stand for the structures. Calls of active or inactive are those of the source. No cut-off for these calls is given here.

For `Cc1cn([C@H]2C[C@H](N=[N+]=[N-])[C@@H](COP(=O)(OP(=O)(O)O)OP(=O)(O)O)O2)c(=O)[nH]c1=O`, the inhibition result in [1], in assay [2], in assay [4] and in assay [5] was “Active” throughout. Moreover, the inhibition entry in [3] was “inactive”.

As for `Nc1ncnc2c1ncn2[C@@H]1O[C@H](COP(=O)(OP(=O)(O)O)OP(=O)(O)O)[C@@H](O)[C@H]1O`, the inhibition result in [1], in assay [2], in [4] and in [5] was “Active” each time. The inhibition result in [3] was “inactive”.

Consider `Cc1cn([C@H]2C[C@H](F)[C@@H](COP(=O)(OP(=O)(O)O)OP(=O)(O)O)O2)c(=O)[nH]c1=O`, for which the inhibition result in assay [6], in assay [7], in assay [8] and in assay [9] was “Active” throughout.

Regarding `Cc1cn([C@H]2C=C[C@@H](COP(=O)(OP(=O)(O)O)OP(=O)(O)O)O2)c(=O)[nH]c1=O`, the inhibition result in assay [6], in assay [7], in assay [8] and in [9] was “Active” throughout.
